NS3 helicase inh = blocks Hepatitis C virus NS3 helicase unwinding; NS3 helicase DNA unwinding, Cy5 molecular beacon fluorescence; AID 1800; 0.56% of 290,000 active; inhibition, % at 10.9 µM;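 active = inhibition above the mean of all tested compounds plus 3 SD, set per campaign, cut at about 35% in these data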
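Material: hepatitis C virus NS3 helicase domain fragment enzyme; measured by: Cy5 fluorescence, 0 and 60 min reads; control set: DMSO and thioflavine S; incubation: 60 min unwinding reaction at 25 °C after ATP addition; read-out basis: % inhibition from 60/0 min fluorescence ratio, DMSO 0%, thioflavine S 100%; repeats: singlicate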
M18AAP inhibitor = blocks P. falciparum M18 aspartyl aminopeptidase | inhibition, % at 7.35 µM | 1.2% of 290,000 active | recombinant PfM18AAP, H-Glu-NHMec fluorogenic cleavage | AID 1822;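 active = inhibition above the campaign mean inhibition over all tested compounds plus 3 SD, cut at about 28% in these data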
p97 inhibitor = human p97 ATPase inhibition; P55072; recombinant p97 ATPase, Kinase-Glo ATP luminescence, 3 h; inhibition, % at 8 µM; 0.42% of 220,000 active; AID 1481; in the data active = inhibition above about 15%
Target sequence (P55072 whole entry, looked up): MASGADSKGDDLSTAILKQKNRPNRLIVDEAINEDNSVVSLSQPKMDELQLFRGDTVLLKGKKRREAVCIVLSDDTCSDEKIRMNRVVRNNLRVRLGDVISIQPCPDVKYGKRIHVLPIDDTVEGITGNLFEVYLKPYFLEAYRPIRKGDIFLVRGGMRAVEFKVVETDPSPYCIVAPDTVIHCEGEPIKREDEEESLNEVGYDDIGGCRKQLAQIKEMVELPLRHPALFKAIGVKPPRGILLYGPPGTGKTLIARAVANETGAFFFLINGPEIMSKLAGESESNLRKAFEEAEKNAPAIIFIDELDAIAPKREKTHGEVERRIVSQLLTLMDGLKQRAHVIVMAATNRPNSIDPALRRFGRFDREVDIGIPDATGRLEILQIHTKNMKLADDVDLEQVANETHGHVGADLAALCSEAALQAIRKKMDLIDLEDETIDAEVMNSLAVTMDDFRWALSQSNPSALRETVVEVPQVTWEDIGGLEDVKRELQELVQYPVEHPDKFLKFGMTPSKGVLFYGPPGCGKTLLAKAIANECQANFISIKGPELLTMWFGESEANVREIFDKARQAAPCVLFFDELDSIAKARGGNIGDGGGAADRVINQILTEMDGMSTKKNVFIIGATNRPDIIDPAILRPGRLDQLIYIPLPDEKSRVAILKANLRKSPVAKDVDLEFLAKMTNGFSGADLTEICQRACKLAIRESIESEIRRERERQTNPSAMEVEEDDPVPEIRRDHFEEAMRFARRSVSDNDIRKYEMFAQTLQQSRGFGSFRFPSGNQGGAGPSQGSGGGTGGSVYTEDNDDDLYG
XBP1 UPR activ = adaptive UPR (XBP1) activation; CHO-XBP1 luciferase reporter, IRE1-XBP1 UPR activation, luminescence; percent of tunicamycin response, DMSO as zero; activation, % at 20 µM; 0.33% of 330,000 active; AID 463104;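 active = versus positive control, 20 µM dose yields 30% or more activation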
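Assay system: IRE1-XBP1 luciferase reporter CHO line. Input: 1000 cells/well. Buffer or medium: F12 with 10% serum. Doses: 20 µM, 1% DMSO. Times: overnight seeding at 37 °C, 6 h compound treatment at 37 °C. Technique: Steady-Glo luciferase glow luminescence, 10 min after reagent addition.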
CHOP UPR activ = activators of apoptotic arm of unfolded protein response (CHOP) | activation, % at 10 µM | 0.34% of 330,000 active | AID 449763 | CHO-CHOP luciferase reporter, UPR activation, luminescence; percent of tunicamycin response over DMSO baseline;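 active = at 10 µM dose, activation of 40% or more, normalized to positive control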
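assay system = CHO CHOP reporter cells | amount = 500 CHO-CHOP cells per well | buffer or medium = F12 with 10% FBS | incubation = 16-18 h cell attachment, then 6 h compound exposure, 37 °C | detection = luminescence read with Steady-Glo | read-out = percent activation relative to tunicamycin control | controls = tunicamycin high control, DMSO low control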
CHOP inhibitor = blocks CHOP induction under ER stress. AID 2732. inhibition, % at 10 µM. CHO-K1 CHOP-promoter luciferase, tunicamycin-induced, 15-18 h. 3.8% of 220,000 active;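 active = compounds that reduced the stress-induced luciferase reporter signal by more than about 70% of percent inhibition, limit read from the data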
p97 inh conf = confirmation of human p97 ATPase inhibitors; 44% of 760 active; recombinant p97 ATPase, Kinase-Glo ATP luminescence; inhibition, % at 8 µM; shares compounds with p97 inhibitor;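 active = percent inhibition of p97 ATPase above a set limit, the primary screen's mean plus 3 SD, cut at about 15% in these data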
Large screens that a line does not name were inactive (follow-up assays come after a bar, where shown). A selection: hits, their analogues and other compounds. The true share with any hit is near 4.5%.

Cc1cccc(OCC(=O)Nc2ccc3c(c2)C(=O)NC3=O)c1	none (no result: p97 inhibitor, CHOP inhibitor)
CCCCSc1ccc2nc(-c3ccc(C#N)cc3)cn2c1	none
O=C(Nc1ccccc1OC(F)F)c1ccccc1	p97 inhibitor 16 | p97 inh conf inactive
COc1ccc(C(C)=O)cc1COC(=O)c1ccc(N)c([N+](=O)[O-])c1	p97 inhibitor 18 | p97 inh conf 22
Cc1ccc(C)c(NC(=S)N/N=C/C(C)c2ccccc2)c1 (configuration not stated)	none
COc1ccc(-c2cc(=O)n(CCC#N)[nH]2)cc1	p97 inhibitor 25 | p97 inh conf inactive
Cn1cc(C(=O)CCl)c2ccccc21	p97 inhibitor 40, CHOP inhibitor 88 (no result: XBP1 UPR activ, CHOP UPR activ) | p97 inh conf 47
O=C(NNC(=S)NC(=O)c1cccnc1)c1ccc(F)cc1	p97 inhibitor 15 | p97 inh conf inactive
S=c1[nH]nc(C2CC2)n1Cc1ccccc1	p97 inhibitor 50 | p97 inh conf inactive
S=c1[nH]nc(C2CCCCC2)n1Cc1ccccc1	none
COc1cc(C(=O)c2nccc3cc(OC)c(OC)cc23)c([N+](=O)[O-])cc1OC	p97 inhibitor 30 | p97 inh conf 25
Cc1c(N=C2C=CC(=O)c3ccccc32)c(=O)n(-c2ccccc2)n1C	none (no result: XBP1 UPR activ, CHOP UPR activ)
CSC1=C(C#N)C(=O)NC(c2ccc(Cl)cc2)S1 (configuration not stated)	p97 inhibitor 18 | p97 inh conf 31
NS(=O)(=O)c1ccc(Cc2ncc(C(F)(F)F)cc2Cl)s1	none
COc1ccc2cc(C#N)c(SCC(=O)N3CC(=O)Nc4ccccc43)nc2c1	p97 inhibitor 15 | p97 inh conf inactive
Cc1csc(CNC(=O)c2ccc(OC3CCN(CCc4ccccc4)CC3)cc2)n1	none (no result: p97 inhibitor, CHOP inhibitor)
Cc1cc(C(=O)O/N=C(\N)c2ccc(C(C)(C)C)cc2)no1	none
COc1cc2c(cc1OC)C(C)N(C(=O)c1cccs1)CC2 (configuration not stated)	p97 inhibitor 16 | p97 inh conf 21
CCCCn1c(N)c(N(CCOC)C(=O)COC(=O)C(C)Oc2ccc(Cl)cc2)c(=O)[nH]c1=O (configuration not stated)	none (no result: NS3 helicase inh, M18AAP inhibitor, p97 inhibitor, CHOP inhibitor)
Cc1cc(NC(=O)C2CC2)n(-c2nc3ccccc3s2)n1	none
CCOc1ccccc1NC(=O)c1cc(C(=O)c2cc(Br)ccc2O)coc1=N	p97 inhibitor 25, CHOP inhibitor 72 | p97 inh conf 34
O=C(N/N=C/c1c(Cl)nc2ccccn2c1=O)c1cccnc1	p97 inhibitor 17 | p97 inh conf inactive
COc1ccc(/C=N/N(C)c2cc(=O)n(C)c(=O)[nH]2)cc1OC	p97 inhibitor 18 | p97 inh conf inactive
O=C(COC(=O)c1ccccn1)NC(=O)c1ccccc1	none (no result: NS3 helicase inh, M18AAP inhibitor, p97 inhibitor, CHOP inhibitor)
Cn1c2ccccc2c(=O)c2c(=O)n(Cc3ccco3)c(-c3ccc(Cl)cc3Cl)nc21	p97 inhibitor 33 | p97 inh conf 24
CC1CCCCC12NC(=O)N(CC(=O)N1CCN(c3ncccn3)CC1)C2=O (configuration not stated)	none (no result: NS3 helicase inh, M18AAP inhibitor, p97 inhibitor, CHOP inhibitor)
O=C(CSC(=S)N1CCCC1)N1CCN(S(=O)(=O)c2cccc([N+](=O)[O-])c2)CC1	none (no result: p97 inhibitor, CHOP inhibitor)
Nc1nc(SCC(=O)NCCO)nc2sc3c(c12)CCCC3	none
S=C1NC2=C(CCC/C2=C\c2ccc(Cl)cc2)C(c2ccc(Cl)cc2)N1 (configuration not stated)	p97 inhibitor 18 | p97 inh conf inactive
CCC12CN3CCN(CC(C3)/C1=N\NC(=O)c1ccc(C(C)(C)C)cc1)C2	p97 inhibitor 21 | p97 inh conf inactive
Cc1onc(-c2ccccc2)c1C(=O)N/N=C/c1c(F)cccc1Cl	none (no result: p97 inhibitor, CHOP inhibitor)
COc1ccc(C(=O)CNc2ccccc2Br)cc1	none (no result: p97 inhibitor, CHOP inhibitor)
COc1ccc(N(/N=C2\Sc3ccccc3C2=O)C(C)=O)cc1	p97 inhibitor 22 (no result: XBP1 UPR activ, CHOP UPR activ) | p97 inh conf 21
CC(=O)Nc1ccc2cc3ccc(NC(C)=O)cc3nc2c1	p97 inhibitor 34 (no result: XBP1 UPR activ, CHOP UPR activ) | p97 inh conf 24
COc1ccccc1-c1nnc(NC(=O)C(C)SC2=NCCS2)s1 (configuration not stated)	p97 inhibitor 17 | p97 inh conf 20
CC(C)c1ccc(NNC(=O)C2CCC2)cc1	none
CC#CC#Cc1cccc(=O)o1	p97 inhibitor 29 (no result: XBP1 UPR activ, CHOP UPR activ) | p97 inh conf 23
Nc1nc(N2CCOCC2)n[nH]1	p97 inhibitor 17 | p97 inh conf inactive
O=C(NCCOc1ccccc1)c1ccccc1SCC(=O)N1CCCC1	none (no result: NS3 helicase inh, M18AAP inhibitor, p97 inhibitor, CHOP inhibitor)
CC1CN(C(=S)Nc2ccc(Cl)cc2)CC(C)O1 (configuration not stated)	none (no result: p97 inhibitor, CHOP inhibitor)
Cc1nn(CCc2nn[nH]n2)c2nc(-c3ccccc3)cc(C(F)(F)F)c12	none
Cc1ccc(SC/C(O)=C(\C#N)c2nc3ccccc3s2)cc1	p97 inhibitor 21 | p97 inh conf 39
CC(NC(=O)NC(=O)c1cccc(Cl)c1)c1ccccc1 (configuration not stated)	none (no result: p97 inhibitor, CHOP inhibitor)
O=C(N/N=C/c1c[nH]c2ccc(Br)cc12)c1ccc2c(c1)OCO2	p97 inhibitor 16 | p97 inh conf inactive
Cc1nnsc1Sc1cccc(C(F)(F)F)c1	p97 inhibitor 16 | p97 inh conf inactive
CC(=O)CSc1nc2cc3c(cc2cc1C#N)OCCO3	none
Cc1cc(=O)n(C2CCS(=O)(=O)C2)[nH]1 (configuration not stated)	p97 inhibitor 24 | p97 inh conf inactive
COCc1c(Br)c(C)nc2sc3c(=O)[nH]nnc3c12	none (no result: p97 inhibitor, CHOP inhibitor)
COc1ccc(N2CCOCC2)c(NC(=O)c2cccs2)c1	none (no result: p97 inhibitor, CHOP inhibitor)
O=C(Nc1ccc2nc(-c3cccs3)[nH]c2c1)c1cccs1	p97 inhibitor 15 | p97 inh conf 19
CC1(C)OC(=O)C(=CNc2ccccn2)C(=O)O1	p97 inhibitor 15 | p97 inh conf inactive
CCC(=O)Nc1cccc(-c2cn3ccsc3n2)c1	p97 inhibitor 15 | p97 inh conf inactive
O=C(CCCN1C(=O)/C(=C\c2ccccc2)SC1=S)Nc1ccc(O)cc1C(=O)O	none (no result: p97 inhibitor, CHOP inhibitor)
COc1ccc(NC(=O)C(Cl)=C(Cl)Cl)cn1	p97 inhibitor 28 | p97 inh conf 35
O=C(O)c1cccc(NN=C2c3ccccc3-c3ccccc32)c1	p97 inhibitor 38 (no result: XBP1 UPR activ, CHOP UPR activ) | p97 inh conf 45
COC(=O)C(Cc1ccccc1)NC(=O)CCCC(=O)NCc1cccc(OC)c1 (configuration not stated)	none (no result: p97 inhibitor, CHOP inhibitor)

Compound activity (PubChem)
